Compound activity deposited in PubChem BioAssay by NMMLSC.
MEKK3 PB1 HTS – MEKK3-MEK5 PB1 interaction, increase or decrease; 290,000 tested, 1.4% active; bead-based flow cytometry, Alexa488-MEK5 binding to MEKK3; actives lie on both sides; 0 = blocked by unlabeled MEK5, 100 = vehicle; binding response (% of control), % at 10 µM; Q99759;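 active means binding response more than 3 SD above or below the average of its plate-row segment, actives on both sides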;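 further: Alexa488 bead fluorescence after subtracting the streptavidin-only scavenger bead signal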
Target sequence (Q99759 whole entry, looked up): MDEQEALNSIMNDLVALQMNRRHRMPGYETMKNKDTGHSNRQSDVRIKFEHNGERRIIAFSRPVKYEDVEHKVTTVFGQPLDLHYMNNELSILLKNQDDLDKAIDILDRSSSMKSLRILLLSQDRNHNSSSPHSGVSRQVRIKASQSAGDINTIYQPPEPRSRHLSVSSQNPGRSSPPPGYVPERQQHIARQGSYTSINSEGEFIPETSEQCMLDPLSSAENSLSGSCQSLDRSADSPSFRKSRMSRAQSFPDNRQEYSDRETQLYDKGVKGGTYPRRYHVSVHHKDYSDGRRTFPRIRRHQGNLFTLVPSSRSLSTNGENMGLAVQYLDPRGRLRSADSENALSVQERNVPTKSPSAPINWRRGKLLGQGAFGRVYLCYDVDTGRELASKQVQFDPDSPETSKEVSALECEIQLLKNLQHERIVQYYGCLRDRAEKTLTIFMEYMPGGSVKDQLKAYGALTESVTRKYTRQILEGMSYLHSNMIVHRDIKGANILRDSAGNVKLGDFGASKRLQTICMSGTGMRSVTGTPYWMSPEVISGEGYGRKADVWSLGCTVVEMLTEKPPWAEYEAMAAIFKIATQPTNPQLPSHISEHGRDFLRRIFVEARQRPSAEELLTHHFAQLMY
Arrestin-AP2 inh – human beta-arrestin and AP2 interaction inhibition | inhibition, % at 10 µM | 340,000 tested, 0.31% active | FITC-arrestin peptide / GST-AP2 beads, flow cytometry; AP2 beta2 appendage carries R879A mutation | AID 504490;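 active means inhibition above a set limit, near 3 SD of compounds lacking own fluorescence, cut at about 54% in these data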
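System: GST-tagged AP2 beta2-adaptin appendage (R879A) on 4 µm glutathione beads / Reagent: FITC-arrestin peptide, 50 nM / Detection: HyperCyt-sampled flow cytometry, FL1 channel, ex 488/em 535 nm / Timing: 12 min plus 1 h, RT / Buffer or medium: PBS plus Tween 20 (0.05%) and BSA (0.1%)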
MEKK2 mut-MEK5 – signal of MEK5 binding to mutant human MEKK2 PB1 domain; bead flow cytometry, Alexa488-MEK5 binding to MEKK2 mutant; percent response, % at 10 µM; 290,000 tested, 0.35% active; in the data active means percent response above about 24%, passing the limit was not always enough
MEKK2 WT-MEK5 – raises or lowers MEK5 binding to wildtype human MEKK2 PB1 domain; Q9Y2U5; bead flow cytometry, Alexa488-MEK5 binding to MEKK2 WT; actives lie on both sides; binding response (% of control), % at 10 µM; 290,000 tested, 1.1% active; AID 1531; in the data active means binding response below about 67% or above about 130%
MEKK2wt confirm – raises or lowers MEK5 binding to wildtype human MEKK2, retest; shares compounds with MEKK3 PB1 HTS; bead flow cytometry, Alexa488-MEK5 binding to MEKK2 WT; actives lie on both sides; binding response (% of control), % at 10 µM; 5,900 tested, 2.4% active; in the data active means binding response below about 16% or above about 210%; inactive means in between
MEKK2mut-MEK5 – signal of MEK5 binding to mutant human MEKK2, retest | AID 1893 | bead flow cytometry, Alexa488-MEK5 binding to MEKK2 mutant | 5,900 tested, 2% active | percent response, % at 10 µM | shares compounds with MEKK3 PB1 HTS; in the data active means percent response mostly above about 71%, no sharp cut-off; inactive means mostly below about 38%;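 further: higher means compound restores mutant binding toward wildtype level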
MEKK3-MEK5 inh – MEKK3-MEK5 PB1 inhibition, single concentration confirmation; shares compounds with MEKK3 PB1 HTS; 5,900 tested, 1.8% active; bead flow cytometry, Alexa488-MEK5 binding to MEKK3; stronger effect = lower value; binding response (% of control), % at 10 µM; AID 1894;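 active means binding response below 72% of control, or above a set upper limit, though filed actives all read lower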
Each line names hits and unclear results; the compound was inactive in the other large screens (follow-up assays come after a bar, where shown); ! = not confirmed by another sample; [ ] = remark or other dose. This is a sample that favours compounds with a hit; in the whole collection about 2.3% have one here.

O=S(Cc1ccccc1)Cc1ccccc1	none (no result: MEKK3 PB1 HTS, MEKK2 mut-MEK5, MEKK2 WT-MEK5)
O=C(C[n+]1cc(-c2ccc(Cl)cc2)n2c1CCC2)N1c2ccccc2Sc2ccccc21	MEKK2 WT-MEK5 157 | MEKK2wt confirm inactive | MEKK2mut-MEK5 inactive | MEKK3-MEK5 inh inactive
CC(C)(C)c1ccc(OCCCCCCN2CCNCC2)cc1	none (no result: MEKK3 PB1 HTS, MEKK2 mut-MEK5, MEKK2 WT-MEK5)
O=[N+]([O-])c1ccc(C[n+]2cccc3ccccc32)cc1	MEKK2 mut-MEK5 98 | MEKK2wt confirm inactive | MEKK2mut-MEK5 inactive | MEKK3-MEK5 inh inactive
COc1cc2c3nnc(-c4ccc(F)cc4)c-3cn(Cc3ccccc3)c2cc1OC	MEKK2 mut-MEK5 46.0, MEKK2 WT-MEK5 178.0 | MEKK2wt confirm inactive | MEKK2mut-MEK5 inactive | MEKK3-MEK5 inh inactive
COc1ccc(CCN(Cc2ccccn2)C(=S)Nc2cccc(SC)c2)cc1OC	none
COC(=O)c1[nH]c2cc(OC)ccc2c1N	MEKK3 PB1 HTS 18[inhibitor], MEKK2 WT-MEK5 30[inhibitor] | MEKK2wt confirm inactive | MEKK2mut-MEK5 inactive | MEKK3-MEK5 inh inactive
CCc1ccc(Nc2n[n+](-c3ccccc3)c(-c3cc(OC)c(OC)cc3Br)s2)cc1	MEKK2 mut-MEK5 77.0, MEKK2 WT-MEK5 194.0 | MEKK2wt confirm 225.0 | MEKK2mut-MEK5 75.0 | MEKK3-MEK5 inh inactive
CC(C)Oc1cccc(C(=O)NC(=S)Nc2ccc(N3CCN(C)CC3)cc2)c1	MEKK3 PB1 HTS 24[inhibitor] | MEKK2wt confirm inactive | MEKK2mut-MEK5 inactive | MEKK3-MEK5 inh inactive
CCN1CCN(c2cc(C)c3cc(NC(=O)c4cc(OC)cc(OC)c4)ccc3n2)CC1	MEKK2 WT-MEK5 139 | MEKK2wt confirm inactive | MEKK2mut-MEK5 inactive | MEKK3-MEK5 inh inactive
COc1ccc(N2CCN(S(=O)(=O)c3cc(C)ccc3OC)CC2)cc1	none
CN(C(=O)COC(=O)C(Cc1ccccc1)NC(=O)c1ccccc1)c1ccccc1 (stereo not given)	MEKK3 PB1 HTS 134 | MEKK2wt confirm inactive | MEKK2mut-MEK5 inactive | MEKK3-MEK5 inh inactive
O=C(COc1ccc2ccc(=O)oc2c1)N1CC[C@@]2(O)CCCC[C@H]2C1	MEKK3 PB1 HTS 2.0[inhibitor], MEKK2 WT-MEK5 1.0[inhibitor] | MEKK2wt confirm inactive | MEKK2mut-MEK5 inactive | MEKK3-MEK5 inh inactive
O=C(CN1CCN(c2ccc(F)cc2)CC1)c1ccc(O)cc1O	none
CCN1CCN(Cc2ccc(NC(=O)c3ccc(C)c(NC(=O)c4ccnnc4)c3)cc2C(F)(F)F)CC1	MEKK3 PB1 HTS 81[inhibitor] | MEKK2wt confirm inactive | MEKK2mut-MEK5 inactive | MEKK3-MEK5 inh inactive
COc1cccc(NC(=S)N(CCCN2CCCC2)Cc2cccn2Cc2ccc(Cl)cc2)c1	MEKK2 mut-MEK5 55, MEKK2 WT-MEK5 177 | MEKK2wt confirm inactive | MEKK2mut-MEK5 inactive | MEKK3-MEK5 inh inactive
CCS(=O)(=O)Nc1cccc(C2=NN(S(=O)(=O)c3ccccc3)C(c3cccs3)C2)c1 (stereo not given)	MEKK3 PB1 HTS 21[inhibitor], MEKK2 mut-MEK5 106 (no result: MEKK2 WT-MEK5) | MEKK2wt confirm inactive | MEKK2mut-MEK5 inactive | MEKK3-MEK5 inh inactive
C#CCOCCOCCOCCNc1nc(N2CCN(C(=O)[C@H](Cc3cc4ccccc4[nH]3)n3cc(C(N)CC(C)C)nn3)CC2)nc(N2CCN(C(=O)[C@H](CCC(=O)O)n3cc(C(N)[C@H](C)CC)nn3)CC2)n1 (stereo not given in full)	none
COc1cccc(NC(=O)CN(C)C(=O)c2cc(-c3ccc(C)o3)nc3ccccc23)c1	none (no result: MEKK3 PB1 HTS, MEKK2 mut-MEK5, MEKK2 WT-MEK5)
O=C(c1ccc(Cl)cc1)c1ccc(CN2C(=O)c3ccccc3C2=O)o1	MEKK3 PB1 HTS 2.0[inhibitor], MEKK2 WT-MEK5 2.0[inhibitor] | MEKK2wt confirm inactive | MEKK2mut-MEK5 inactive | MEKK3-MEK5 inh inactive
CCC(C)NC(=O)CCC(=O)Nc1ccc2nc(N3CCOCC3)cc(C)c2c1 (stereo not given)	none
O=C(CCCOc1ccccc1)NCCc1nc2ccccc2[nH]1	MEKK3 PB1 HTS 74.0[inhibitor] | MEKK2wt confirm inactive | MEKK2mut-MEK5 inactive | MEKK3-MEK5 inh inactive
O=C(CNC(=O)c1cccc(Br)c1)N/N=C/c1cc(Br)cc(Br)c1O	MEKK3 PB1 HTS 151 | MEKK2wt confirm inactive | MEKK2mut-MEK5 inactive | MEKK3-MEK5 inh inactive
Cc1cc(NC(=O)CS(=O)(=O)c2ccc(Cl)cc2)no1	none
COC(=O)c1ccc(C(c2c(C)n(C)n(-c3ccccc3)c2=O)c2c(C)n(C)n(-c3ccccc3)c2=O)cc1	none
COc1cccc(C(=O)NC(=S)Nc2ccc(N(C)C)cc2)c1	MEKK3 PB1 HTS 141 | MEKK2wt confirm inactive | MEKK2mut-MEK5 inactive | MEKK3-MEK5 inh inactive
O=C(Nc1ccc(CN2CCCCC2)cc1)Nc1ccc(Br)cc1Cl	MEKK2 WT-MEK5 165 | MEKK2wt confirm inactive | MEKK2mut-MEK5 inactive | MEKK3-MEK5 inh inactive
Cc1nc(Cl)c2c(n1)NC1=C(O2)C(=O)CCC1	none
COc1ccccc1CCc1nnc(CCC(=O)NC(C)Cn2nc(C)cc2C)o1 (stereo not given)	MEKK3 PB1 HTS 37.0[inhibitor] | MEKK2wt confirm inactive | MEKK2mut-MEK5 inactive | MEKK3-MEK5 inh inactive
S=C(Nc1ccc(Br)cc1Cl)N1CCCC1	none
Cc1ccc(NC(=O)CCn2c(=O)[nH]c3ccsc3c2=O)cc1	none
CCC(CC)C(=O)OCC(=O)Nc1cccc([N+](=O)[O-])c1	none
COc1cc2ccccc2cc1C(=O)N1CCN(C(C)=O)CC1	none
CNCC[C@H](Oc1cccc2ccccc12)c1cccs1	MEKK2 WT-MEK5 157! | MEKK2wt confirm inactive | MEKK2mut-MEK5 inactive | MEKK3-MEK5 inh inactive
O=C(O)c1cccc(-n2cccc2/C=C2/NC(=O)N(c3ccc(Cl)cc3)C2=O)c1	MEKK3 PB1 HTS 74.0[inhibitor], MEKK2 WT-MEK5 63.0[inhibitor] | MEKK2wt confirm inactive | MEKK2mut-MEK5 inactive | MEKK3-MEK5 inh inactive
Cc1ccc(N(CC2=NCCN2)c2cccc(O)c2)cc1	MEKK3 PB1 HTS 35![inhibitor] | MEKK2wt confirm inactive | MEKK2mut-MEK5 inactive | MEKK3-MEK5 inh inactive
COc1ccc2nc3cc(Cl)ccc3c(Nc3cc(CN4CCCC4)c(O)c(CN4CCCC4)c3)c2n1	MEKK2 WT-MEK5 138.0 (no result: Arrestin-AP2 inh) | MEKK2wt confirm inactive | MEKK2mut-MEK5 inactive | MEKK3-MEK5 inh inactive
O=C(COc1ccc(C(=O)Nc2ccc(Cl)cc2)cc1)NCc1ccccc1	MEKK3 PB1 HTS 155.0 | MEKK2wt confirm inactive | MEKK2mut-MEK5 inactive | MEKK3-MEK5 inh inactive
C#CCOCCOCCOCCNc1nc(N2CCN(C(=O)[C@H]([C@@H](C)CC)n3cc([C@@H](N)Cc4ccc(O)cc4)nn3)CC2)nc(N2CCN(C(=O)[C@H](Cc3cc4ccccc4[nH]3)n3cc([C@@H](N)C(C)CC)nn3)CC2)n1 (stereo not given in full)	MEKK2 mut-MEK5 91, MEKK2 WT-MEK5 237 (no result: Arrestin-AP2 inh) | MEKK2wt confirm 216 | MEKK2mut-MEK5 inactive | MEKK3-MEK5 inh inactive
CC(C)(C)c1ccc(C(=O)Nc2ccc(NC(=O)C(=O)O)cc2)o1	none
CN(C)S(=O)(=O)c1ccc(C(=O)NCC(C)(C)CN=C2NS(=O)(=O)c3ccccc32)cc1	none
Cc1nn(CC(=O)NCCc2cccs2)c(=O)c2cc3ccccc3n12	none
COc1ccc(C(=O)NCc2ccc(-c3nc4ccccc4s3)cc2)cc1	none
